Ten compounds from ChEMBL document CHEMBL5329185, “Structure-activity relationship studies on vitamin D-based selective SREBP/SCAP inhibitor KK-052” (RSC Med Chem, 2023) can be followed below.

SMILES strings stand for the structures. Activity calls are given as the source filed them. The calls are words filed in the database; no cut-off is given here.

Assay [1] deals with T1, Vitamin D3 receptor (Homo sapiens) (UniProt P11473).
T1 sequence (whole entry): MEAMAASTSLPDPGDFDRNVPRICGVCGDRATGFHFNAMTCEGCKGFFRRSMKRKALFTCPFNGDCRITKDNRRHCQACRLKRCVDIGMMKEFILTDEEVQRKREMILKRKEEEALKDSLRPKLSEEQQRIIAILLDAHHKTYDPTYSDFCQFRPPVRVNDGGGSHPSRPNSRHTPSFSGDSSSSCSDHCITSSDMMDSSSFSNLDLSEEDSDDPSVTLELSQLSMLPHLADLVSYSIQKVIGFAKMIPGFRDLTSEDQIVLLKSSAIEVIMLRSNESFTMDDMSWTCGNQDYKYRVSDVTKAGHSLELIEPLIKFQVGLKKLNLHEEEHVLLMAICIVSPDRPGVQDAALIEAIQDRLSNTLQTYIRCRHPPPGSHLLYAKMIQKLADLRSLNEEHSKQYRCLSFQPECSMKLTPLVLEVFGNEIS
Nature of the assay: Activation of VDR (unknown origin) transfected in CHO-K1 cells assessed as luciferase activity at 5 uM measured after 24 hrs by Steady-Glo luciferase assay. The format is cell-based. The conditions noted are these: filed as activator. An outline of the steps:
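CHO-K1 cells transfected with a VDRE-driven luciferase reporter, then treated with compounds at 5 μM in lipid-free medium. 25(OH)D3 run in parallel as control, DMSO as negative control. Luciferase read-out, mean ± SD.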

Assay [2] concerns CHO-K1. As to the kind of experiment: Downregulation of SCAP protein level in wild type CHO-K1 cells at 15 uM measured after 24 hrs by Western blot analysis. The format is functional, cell-based. The conditions noted are these: Cricetulus griseus. Put shortly: (§1)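 Wild-type CHO-K1 cells or CHO-K1 cells overexpressing FLAG-SCAP(1–767) held in lipid-free medium with 15 μM compound for 24 h. Lysis in RIPA with protease inhibitors, 20 000g spin, BCA protein assay, SDS-PAGE and immunoblot. Endogenous SCAP probed with anti-hamster SCAP, the overexpressed form with anti-FLAG M2, actin as loading control. HRP chemiluminescence detection.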
(In western blotting, separated proteins are transferred to a membrane and probed.)

For assay [3], the system named is CHO-K1. As to the kind of experiment: Downregulation of SCAP protein level in CHO-K1 cells harbouring FLAG-SCAP (1 to 767 residues) at 15 uM measured after 24 hrs by Western blot analysis. It counts as functional, cell-based. The following applies: Cricetulus griseus. An outline of the steps: as §1
A short description of assay [4]: Inhibition of SREBP/SCAP (unknown origin) transfected with CHO-K1 cells cotransfected with pSRE-Luc/pAC-beta-gal measured after 24 hrs by Steady-Glo luciferase assay. It counts as cell-based. The following applies: CHO-K1, 24 h. An outline of the steps:
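IC50 taken from a dose-response in CHO-K1 cells transfected with an SRE-driven luciferase reporter. Cells were treated with various compound concentrations in lipid-free medium. Luciferase read-out, mean ± SD.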

The subject of assay [5] is CHO-K1. Nature of the assay: Inhibition of SREBP/SCAP (unknown origin) transfected with CHO-K1 cells cotransfected with pSRE-Luc/pAC-beta-gal at 5 uM measured after 24 hrs by Steady-Glo luciferase assay. It counts as cell-based. The following applies: Homo sapiens. Put shortly: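 CHO-K1 cells transfected with an SRE-controlled luciferase reporter, exposed to compounds at 5 μM in lipid-free medium. 25(OH)D3 tested alongside as control. Luciferase signal reported as mean ± SD.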

The IC50 is the concentration needed to halve the response being measured.

As for `C[C@H](CCC(F)(F)C(C)(C)O)[C@H]1CC[C@H]2/C(=C/Cn3nnnc3-c3ccc(Cl)cc3)CCC[C@]12C`, in assay [1], the result was Active. As to `C=C1CC[C@H](O)C/C1=C/C=C1\CCC[C@]2(C)[C@@H]([C@H](C)CCCC(C)(C)O)CC[C@@H]12`, the outcome in the assay with CHO-K1 [2] and with CHO-K1 [3] was Active. With `C[C@H](CCC(F)(F)C(C)(C)O)[C@H]1CC[C@H]2/C(=C/Cn3nnc(-c4ccccc4Cl)n3)CCC[C@]12C`, the result in the assay with CHO-K1 [2] and in the assay on CHO-K1 [3] was Active. The same compound returned an IC50 in assay [4] of 2000 nM. Further, the inhibition result in the assay with CHO-K1 [5] is “Active”. `Cc1ccc(-c2nnn(C/C=C3\CCC[C@]4(C)[C@@H]([C@H](C)CCC(F)(F)C(C)(C)O)CC[C@@H]34)n2)cc1`: the result in assay [1] was Active. For the compound `Cc1cccc(-c2nnnn2C/C=C2\CCC[C@]3(C)[C@@H]([C@H](C)CCC(F)(F)C(C)(C)O)CC[C@@H]23)c1`, the outcome in the assay on CHO-K1 [2] and in the assay on CHO-K1 [3] was Active. 1400 nM corresponded to half-maximal inhibition in assay [4] (IC50). For the same compound, in the assay on CHO-K1 [5], the inhibition entry was “Active”. With `C[C@H](CCC(F)(F)C(C)(C)O)[C@H]1CC[C@H]2/C(=C/Cn3nnc(-c4ccc(C(F)(F)F)cc4)n3)CCC[C@]12C`, the outcome in assay [1] was Active. In the case of `C[C@H](CCC(F)(F)C(C)(C)O)[C@H]1CC[C@H]2/C(=C/Cn3nnnc3-c3ccc(C(F)(F)F)cc3)CCC[C@]12C`, the result in assay [1] was Active. Still for that read-out and setting: the value for `C[C@H](CCC(F)(F)C(C)(C)O)[C@H]1CC[C@H]2/C(=C/Cn3nnc(-c4ccc(Cl)cc4)n3)CCC[C@]12C` was “Active”.

Regarding `C[C@H](CCC(F)(F)C(C)(C)O)[C@H]1CC[C@H]2/C(=C/Cn3nnnc3-c3ccccc3)CCC[C@]12C`, the outcome in the assay with CHO-K1 [2] and in the assay on CHO-K1 [3] was Active. The compound also came in with an IC50 in assay [4] of 3500 nM. Consider `Cc1ccc(-c2nnnn2C/C=C2\CCC[C@]3(C)[C@@H]([C@H](C)CCC(F)(F)C(C)(C)O)CC[C@@H]23)cc1`, for which, in assay [1], the result was Active.
